Measured values reported in ChEMBL document CHEMBL3425408, “Design, synthesis, in vitro, and in vivo anticancer and antiangiogenic activity of novel 3-arylaminobenzofuran derivatives targeting the colchicine site on tubulin” (J Med Chem, 2015).
Active and inactive are the calls of the source. No cut-off for these calls is given here.

Assays:
[1] = test system: MCF7; experiment: Antiproliferative activity against human MCF7 cells after 72 hrs by (3-(4,5-dimethylthiazol-2-yl)-2,5-diphenyltetrazolium bromide test; format: functional, cell-based; conditions: MCF7, 72 h
[2] = Antiproliferative activity against human HL60 cells after 72 hrs by (3-(4,5-dimethylthiazol-2-yl)-2,5-diphenyltetrazolium bromide test; format: functional, cell-based; conditions: HL-60, 72 h
How it was run: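 Jurkat, RS4;11 and HL-60 cells grown in RPMI-1640; MCF-7, A549, HeLa and HT-29 cells grown in DMEM; both media with 10% FBS and penicillin/streptomycin. 8 × 10^3 cells per well were preincubated 18 h at 37 °C, 5% CO2, then exposed 72 h to a concentration range (DMSO ≤0.25%). Read-out was MTT; IC50 was taken against cells given the maximum DMSO. Mean ± SE of at least three experiments.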

[3] = test system: Jurkat; experiment: Induction of cell cycle arrest in human Jurkat cells assessed as cell arrest at G2/M phase after 24 hrs by propidium iodide based flow cytometric analysis; format: functional
How it was run: (§1)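 HeLa or Jurkat cells (5 × 10^5) treated 24 h. Cells fixed in ice-cold 70% ethanol, lysed with RNase A and 0.1% Triton X-100, and stained with propidium iodide. DNA content analyzed by flow cytometry to give cell-cycle phase distribution.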

[4] = test system: Jurkat; experiment: Induction of cells cycle arrest in human Jurkat cells assessed as cell arrest at G2/M phase at > 60 nM after 24 hrs by propidium iodide based flow cytometric analysis; format: functional; how it was run: as §1
[5] = test system: HeLa; experiment: Induction of cell cycle arrest in human HeLa cells assessed as increase in cyclin B expression at 100 nM after 24 hrs by Western blot analysis; format: functional, cell-based
How it was run: (§2)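 HeLa cells treated 24 or 48 h. Lysates cleared at 15000g, and 10 μg protein run on 7.5–15% SDS-PAGE and blotted to PVDF. Membranes blocked in 5% BSA and probed for cyclin B, p-cdc2 Tyr15 and cdc25c, then detected with peroxidase secondary and ECL. Blots stripped and reprobed for β-actin as loading control.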

[6] = test system: HeLa; experiment: Induction of cell cycle arrest in human HeLa cells assessed as increase in p-cdc2 Tyr15 expression at 250 nM after 24 hrs by Western blot analysis; format: functional, cell-based; how it was run: as §2
[7] = test system: HeLa; experiment: Induction of cell cycle arrest in human HeLa cells assessed as decrease in p-cdc2 Tyr15 expression at 100 to 250 nM after 48 hrs by Western blot analysis; format: functional, cell-based; how it was run: as §2
[8] = test system: HeLa; experiment: Effect on phosphatase cdc25 expression in human HeLa cells at 100 to 250 nM after 24 to 48 hrs by Western blot analysis; format: functional, cell-based; how it was run: as §2
[9] = test system: HeLa; experiment: Induction of apoptosis in human HeLa cells assessed as caspase 3 activation at 100 to […] by Western blot analysis; format: functional, cell-based; conditions: TDE = time-dependent effect
How it was run: (§3)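 HeLa lysates prepared after the indicated times. 10 μg protein separated by SDS-PAGE on PVDF blots. Primary antibodies (2 h, room temperature) against PARP, caspase-3, cleaved caspase-9, Bcl-2 and Mcl-1, then peroxidase secondary with ECL detection. β-Actin reprobe used as loading control.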

[10] = test system: HeLa; experiment: Induction of apoptosis in human HeLa cells assessed as caspase 9 activation after 24 to 48 hrs by Western blot analysis; format: functional, cell-based; how it was run: as §3
[11] = test system: Mus musculus; experiment: In vivo antitumor activity against mouse BNL 1ME A.7R.1 cells allografted in Balb/c mouse assessed as reduction in tumor growth at 10 mg/kg, ip up to 8 days relative to vehicle treated control; format: functional, organism-based; set-up: dose 10 mg/kg
How it was run: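 Male Balb/c mice (8 weeks old) implanted s.c. in the dorsal region with 10^7 BNL 1ME A.7R.1 cells in PBS. Dosed i.p. daily from the second day at 5 or 10 mg/kg, in vehicle of 0.9% NaCl with 5% PEG 400 and 0.5% Tween 80 (7 μL/g). Tumors measured daily with calipers for 7 days, volume = AB²/2. Five mice per group.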

[12] = test system: Mus musculus; experiment: In vivo antitumor activity against mouse BNL 1ME A.7R.1 cells allografted in Balb/c mouse assessed as reduction in tumor growth at 5 mg/kg, ip up to 8 days relative to vehicle treated control; format: functional, organism-based; set-up: dose 5 mg/kg
How it was run: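 Male Balb/c mice, 8 weeks old, received 10^7 BNL 1ME A.7R.1 cells in 200 μL PBS subcutaneously in the dorsal region. Mice were randomised into groups of 5 and dosed ip daily from day 2. Vehicle was 0.9% NaCl with 5% PEG 400 and 0.5% Tween 80, at 7 μL/g. Tumours were measured daily by caliper for 7 days; V = AB²/2.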

[13] = test system: HUVEC; experiment: Antivascular activity in HUVEC assessed as inhibition of endothelial cell migration to tumor site at 25 nM after 6 hrs by wound-healing assay; format: functional, cell-based; conditions: Homo sapiens
How it was run: (§4)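 Scratch assay: confluent HUVEC monolayer on 0.1% collagen I wounded with a pipette tip and washed with PBS. Cells treated with compound and photographed at set times. Wound width measured in four areas and compared with the initial width to give gap closure. Three independent experiments.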

[14] = test system: HUVEC; experiment: Antivascular activity in HUVEC assessed as inhibition of endothelial cell migration to tumor site at 5 nM after 24 hrs by wound-healing assay; format: functional, cell-based; conditions: Homo sapiens; how it was run: as §4
[15] = test system: HUVEC; experiment: Antivascular activity in HUVEC assessed as distruption of capillary like tube formation at 5 to 25 nM after 1 hr by matrigel assay; format: functional, cell-based; conditions: Homo sapiens
How it was run: (§5)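 Tube-disruption assay: HUVECs (passages 1–6) plated on gelled Matrigel and allowed 6 h to form capillary-like networks. Compound then added to the preformed networks for 1 or 3 h. Five fields per well photographed. Area covered, total network length, mesh number and branching points measured as percent change from complete-medium controls. Three independent experiments.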

[16] = test system: HUVEC; experiment: Antivascular activity in HUVEC assessed as distruption of capillary like tube formation at 5 to 25 nM after 3 hrs by matrigel assay; format: functional, cell-based; conditions: Homo sapiens; how it was run: as §5
[17] = test system: HUVEC; experiment: Cytotoxicity against HUVEC cells at 5 to 25 nM; format: cell-based; conditions: human, 0.025 µM
[18] = test system: Chorioallantoic membrane; experiment: Induction of blood vessel formation in chick embryo chorioallantoic membrane (CAM) at 100 pmol/egg; format: functional, tissue-based; conditions: Gallus gallus
[19] = test system: Chorioallantoic membrane; experiment: Antivascular activity in chick embryo chorioallantoic membrane (CAM) assessed as inhibition of FGF-induced blood vessel formation at 1 pmol/egg by microscopically measured on day 11; format: functional, tissue-based; conditions: Gallus gallus
How it was run: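 CAM assay: alginate sponges carrying FGF plus compound (0.1–1.0 pmol per pellet) grafted onto the CAM of fertilized chicken eggs on day 11 of development. Blood vessels converging toward the implant counted under a stereomicroscope at 5× after 72 h (day 14). At least six eggs per group.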

[20] = Antivascular activity in mouse B16-BL6 cells allografted in C57/BL6 mouse assessed as reduction blood vessel formation in tumor measured at 30 mg/kg, ip after 24 hrs; format: functional; conditions: route intraperitoneal
How it was run: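 C57BL/6 mice (6 weeks old) given 10^5 BL6-B16 melanoma cells s.c. in the dorsolateral flank in PBS. At 300 mm3 tumor volume, single i.p. dose of 30 mg/kg in DMSO. Tumors harvested 24 h later, frozen in OCT and cut into 4–5 μm sections. CD31-positive vessels counted in 5 fields per section (40× objective). Five mice per group.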

[21] = test system: HeLa; experiment: Induction of apoptosis in human HeLa cells assessed as reduction in Mcl-1 expression at 100 to 250 nM after 48 hrs by Western blotting analysis

Row | Compound | IC50 [1] | IC50 [2] | Activity [3] | Activity [4] | Activity [5] | Activity [6] | inhibition [7] | Activity [8] | Activity [9] | Activity [10] | Activity [21] | further results
1 | COC(=O)c1oc2cc(OC)ccc2c1Nc1cc(OC)c(OC)c(OC)c1 | 27 nM | 5 nM | Dose-dependent effect | >70% | Active | Active | Active | inactive | tde | Dose-dependent effect | Active | Activity [11]: Active; Activity [12]: inactive; Activity [13]: Active; Activity [14]: Active; Activity [15]: Active; Activity [16]: Active; Activity [17]: Non-toxic; Activity [18]: inactive; inhibition [19]: Active; inhibition in vivo at 30 mg/kg [20]: 20%
2 | CCOC(=O)c1oc2cc(OC)ccc2c1Nc1cc(OC)c(OC)c(OC)c1 | 25 nM | 24 nM | Dose-dependent effect | >70% | Active | Active | Active | inactive | tde | Dose-dependent effect | Active | 
